According to ChEMBL document CHEMBL1151959, “Identification and biological evaluation of a series of 1H-benzo[de]isoquinoline-1,3(2H)-diones as hepatitis C virus NS5B polymerase inhibitors” (J Med Chem, 2009):
Values after ≈ are worked out from the molar mass of the structure shown. Active and inactive are the calls of the source. The rule behind the calls is not given here.

Key:
[1] = Inhibition of HCV1b BK NS5B Cdelta21 RNA dependent RNA polymerase; design: species or system Hepatitis C virus (isolate BK)
Procedure, shortened: (§1)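 Truncated ΔC21 NS5B RdRp from the HCV genotype 1b BK strain or the genotype 2b 2b.2 strain. Values are the mean of two or more experiments, with SD within 30% of the mean.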

[2] = Inhibition of HCV2b.2 NS5B Cdelta21 RNA dependent RNA polymerase; design: species or system Hepacivirus hominis, 2b.2; procedure, shortened: as §1
[3] = test system: Hepatitis C virus; experiment: Antiviral activity against HCV1b Con1 infected in human Huh7 clone HBI10A cells expressing HEPREP 1b replicon by cell-ELISA assay; format: functional, organism-based, Hepacivirus hominis; details: isolate Con1, Huh-7
[4] = Cytotoxicity against human HuH7 cells by MTT assay; format: cell-based; details: Huh-7 cells
[5] = test system: Hepatitis C virus; experiment: Antiviral activity against HCV1b BK infected in human H2B2 cells expressing HEPREP 2b replicon by cell-ELISA assay
[6] = Inhibition of HCV1a RB5 NS5B Cdelta21 RNA dependent RNA polymerase; design: species or system Hepatitis C virus subtype 1a
[7] = Inhibition of HCV2a.4 NS5B Cdelta21 RNA dependent RNA polymerase; design: species or system Hepacivirus hominis, 2a.4
[8] = Inhibition of HCV3a.7 NS5B Cdelta21 RNA dependent RNA polymerase; design: species or system Hepacivirus hominis, 3a.7
[9] = Inhibition of HCV4a NS5B Cdelta21 RNA dependent RNA polymerase; design: species or system Hepatitis C virus subtype 4a
[10] = Inhibition of HCV6a NS5B Cdelta21 RNA dependent RNA polymerase; design: species or system Hepatitis C virus subtype 6a
Procedure, shortened: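 Purified ΔC21-truncated NS5B RNA-dependent RNA polymerase from HCV genotype 6a, run alongside enzymes from the other major genotypes. Each value is the mean of two or more separate experiments, with SD within ±30% of the mean.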

[11] = test system: Hepatitis C virus; experiment: Antiviral activity against HCV H77-1a infected in human Huh7 cells by replicon cell-ELISA assay; details: genotype 1a H77, Huh-7
[12] = test system: Hepatitis C virus; experiment: Antiviral activity against HCV1b BK infected in human Huh7 cells by replicon cell-ELISA assay; details: Huh-7
[13] = test system: Hepatitis C virus; experiment: Antiviral activity against HCV1b Con1 infected in human Huh7 cells by replicon cell-ELISA assay; details: isolate Con1, Huh-7
[14] = test system: Hepatitis C virus; experiment: Antiviral activity against HCV 2b.2 infected in human Huh7 cells by replicon cell-ELISA assay; details: 2b.2, Huh-7
[15] = Inhibition of DNA polymerase 1 Klenow fragment
[16] = Inhibition of HIV reverse transcriptase; design: species or system Human immunodeficiency virus
[17] = molecular target: Genome polyprotein (GB virus-B, UniProt Q69422); experiment: Inhibition of Hepatitis GB virus B NS5B RNA dependent RNA polymerase
[18] = Inhibition of Bovine viral diarrhea virus 1 RNA-dependent RNA polymerase
[19] = Lipophilicity, log D of the compound; format: physicochemical; details: octanol/water
[20] = Solubility of the compound; format: physicochemical
[21] = Oral bioavailability in rat at 3 mg/kg; format: ADME, organism-based; details: in vivo
[22] = AUC in rat at 3 mg/kg, po; format: ADME, organism-based; design: dose 3 mg/kg, route oral; details: plasma
Procedure, shortened: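 Single oral dose of 3 mg/kg given to rats. Compound concentrations were measured in plasma, and AUC was taken from the plasma exposure after oral dosing. The same rat study also included an iv administration arm.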

[23] = Cmax in rat at 3 mg/kg, po after 0.7 hrs; format: ADME, organism-based; design: dose 3 mg/kg, route oral; details: in vivo
[24] = Elimination half life in rat at 3 mg/kg, iv; format: ADME, organism-based; design: dose 3 mg/kg, route intravenous; details: in vivo
[25] = Clearance in rat at 3 mg/kg, iv; format: ADME, organism-based; design: dose 3 mg/kg, route intravenous; details: in vivo
[26] = Volume of distribution at steady state in rat at 3 mg/kg, iv; format: ADME, organism-based; design: dose 3 mg/kg, route intravenous; details: in vivo, read-out: Vdss
[27] = test system: Hepatitis C virus (isolate BK); experiment: Inhibition of HCV1b BK NS5B Cdelta21 RNA dependent RNA polymerase in pre-elongation phase assessed as residual enzyme activity at 6.4 uM to 3 nM preincubated for 15 mins with polyA oligoU18 RNA in room temperature
Procedure, shortened: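 ΔC21-1b polymerase (20 nM) with polyA/oligoU18 RNA, preincubated 15 min at room temperature before compound addition or not preincubated. Compound titrated 3 nM to 6.4 μM. Residual activity measured.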

[28] = test system: Hepatitis C virus (isolate BK); experiment: Inhibition of HCV1b BK NS5B Cdelta21 RNA dependent RNA polymerase in pre-elongation phase assessed as residual enzyme activity at 1 uM preincubated for 120 mins with polyA oligoU18 RNA in room temperature
Procedure, shortened: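 Preincubation time course: ΔC21-1b enzyme and polyA/oligoU18 RNA preincubated 0 to 120 min before adding compound at 1 μM. Residual polymerase activity measured.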

[29] = test system: Hepatitis C virus (isolate BK); experiment: Inhibition of HCV1b BK NS5B Cdelta21 RNA dependent RNA polymerase in pre-elongation phase assessed as residual activity at 1 uM to 0.1 nM preincubated for 5 mins with polyA oligoU18 RNA in room temperature in presence of heparin
Procedure, shortened: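 Single-cycle conditions: ΔC21-1b enzyme and polyA/oligoU18 RNA preincubated 5 min, then compound added from 0.1 nM to 1 μM. Elongation started with 3H-UTP plus heparin (50 ng/μL) to trap free enzyme. Residual polymerase activity measured.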

[30] = molecular target: RNA-directed RNA polymerase (Hepacivirus hominis, UniProt O39930, P495A); experiment: Inhibition of HCV1b BK NS5B Cdelta21 RNA dependent RNA polymerase Thumb site 1 P495A mutant; design: species or system Hepatitis C virus (isolate BK)
[31] = Inhibition of HCV1b BK NS5B Cdelta21 RNA dependent RNA polymerase Thumb site 2 R501E mutant; design: species or system Hepatitis C virus (isolate BK)
[32] = molecular target: RNA-directed RNA polymerase (Hepacivirus hominis, UniProt O39930, M423K); experiment: Inhibition of HCV1b BK NS5B Cdelta21 RNA dependent RNA polymerase Thumb site 2 M423K mutant; design: species or system Hepatitis C virus (isolate BK)
[33] = molecular target: RNA-directed RNA polymerase (Hepacivirus hominis, UniProt O39930, M414T); experiment: Inhibition of HCV1b BK NS5B Cdelta21 RNA dependent RNA polymerase Palm site 1 and 2 M414T mutant; design: species or system Hepatitis C virus (isolate BK)

## Nc1ccc2c3c(cccc13)C(=O)N(c1cccc(Br)c1)C2=O
[1]
  IC50: 190 nM
[2]
  IC50: 300 nM

## O=C1c2cccc3c(NCCO)ccc(c23)C(=O)N1c1ccccc1
[1]
  IC50: 1700 nM
[2]
  IC50: > 50000 nM

## COCCNc1ccc2c3c(cccc13)C(=O)N(c1cccc(Br)c1)C2=O
[1]
  IC50: 24 nM
[2]
  IC50: 124 nM

## CNCCNc1ccc2c3c(cccc13)C(=O)N(c1cccc(Br)c1)C2=O
[1]
  IC50: 130 nM
[2]
  IC50: 400 nM
[3]
  EC50: 2000 nM
[4]
  CC50: 1500 nM

## O=C1c2ccc(NCCO)c3cccc(c23)CN1c1cccc(Br)c1
[1]
  IC50: 850 nM
[2]
  IC50: 3500 nM

## O=C1c2cccc3c(NC4CCNCC4)ccc(c23)C(=O)N1c1cccc(Br)c1
[1]
  IC50: 30 nM
[2]
  IC50: 120 nM
[3]
  EC50: 1900 nM
[4]
  CC50: 3500 nM

## CN(CCO)c1ccc2c3c(cccc13)C(=O)N(c1cccc(Br)c1)C2=O
[1]
  IC50: 500 nM
[2]
  IC50: 1800 nM

## OCCNc1ccc2c3c(cccc13)CN(c1cccc(Br)c1)C2
[1]
  IC50: > 50000 nM
[2]
  IC50: > 50000 nM

## O=C1c2cccc3c(NC4CCCCC4)ccc(c23)C(=O)N1c1cccc(Br)c1
[1]
  IC50: 66 nM
[2]
  IC50: 120 nM
[3]
  EC50: > 50000 nM
[4]
  CC50: > 50000 nM

## CC(C)CNc1ccc2c3c(cccc13)C(=O)N(c1cccc(Br)c1)C2=O
[1]
  IC50: 130 nM
[2]
  IC50: 90 nM
[3]
  EC50: 11000 nM
[4]
  CC50: > 50000 nM

## O=C1c2cccc3c(NCCO)ccc(c23)C(=O)N1c1cccc(Br)c1
[2]
  IC50: 180 nM
[5]
  EC50: 11000 nM
[4]
  CC50: 76000 nM
[6]
  IC50: 64 nM
[7]
  IC50: 770 nM
[8]
  IC50: 760 nM
[9]
  IC50: 540 nM
[10]
  IC50: 490 nM
[11]
  EC50: 4700 nM
[12]
  EC50: 4600 nM
[13]
  EC50: 6400 nM
[14]
  EC50: 11100 nM
[15]
  IC50: > 50000 nM
[16]
  IC50: > 50000 nM
[17]
  IC50: > 50000 nM
[18]
  IC50: > 50000 nM
[19]
  logD: 3.45
[20]
  solubility: 0.44 µg/mL (≈ 1.07 µM)
[21]
  bioavailability: 83%
[22]
  AUC: 9.7 µM·h
[23]
  Cmax: 4 µM
[24]
  half-life: 42 min
[25]
  clearance: 12 mL/min/kg
[26]
  Vd: 1.1 L/kg
[27]
  Activity: inactive
[28]
  Activity: inactive
[29]
  Activity: Active

## O=C1c2cccc3cccc(c23)C(=O)N1c1cccc(Br)c1
[1]
  IC50: > 50000 nM
[2]
  IC50: > 50000 nM

## O=C1c2cccc3c(NC4CCN(Cc5ccccc5)CC4)ccc(c23)C(=O)N1c1cccc(Br)c1
[1]
  IC50: < 14 nM
[2]
  IC50: 43 nM
[3]
  EC50: 2200 nM
[4]
  CC50: 5200 nM

## CCNc1ccc2c3c(cccc13)C(=O)N(c1cccc(Br)c1)C2=O
[1]
  IC50: 29 nM
[2]
  IC50: 185 nM

## CC(C)N(c1cc(-c2ccccc2)sc1C(=O)O)C(=O)[C@H]1CC[C@H](C)CC1
[1]
  IC50: 9 nM
[2]
  IC50: > 10000 nM
[3]
  EC50: 1400 nM
[4]
  CC50: > 50000 nM
[30]
  IC50: 40 nM
[31]
  IC50: 100 nM
[32]
  IC50: > 500 nM
[33]
  IC50: 16 nM

## O=C1c2cccc3c(N[C@H]4CC[C@@H](C(=O)O)CC4)ccc(c23)C(=O)N1c1cccc(Br)c1
[1]
  IC50: 42 nM
[2]
  IC50: 110 nM
[3]
  EC50: 3800 nM
[4]
  CC50: > 50000 nM

## NS(=O)(=O)c1cccc(N2C(=O)c3cccc4c(NCCO)ccc(c34)C2=O)c1
[1]
  IC50: 1600 nM
[2]
  IC50: > 50000 nM
[3]
  EC50: > 50000 nM
[4]
  CC50: > 50000 nM
